The source made the active and inactive calls. No cut-off for these calls is given here.
Legend:
[1] = test system: Lytechinus pictus; assay: (§1) Antagonistic activity at NAADP receptor in sea urchin egg homogenate assessed as inhibition of NAADP-mediated Ca2+ release using Fluo-3 staining based fluorimetric assay relative to control; assay type: functional, tissue-based
[2] = Displacement of [32P]NAADP from NAADP receptor in sea urchin egg homogenate preincubated 10 mins before [32P]NAADP addition; assay type: tissue-based, Lytechinus pictus
Method in brief: (§2)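 Sea urchin egg homogenate in intracellular-like buffer. Compound in DMSO (final 1% v/v) pre-incubated 10 min at 25°C, then [32P]NAADP added to 0.3 nM. Incubated 30 min, then binding assessed by filtration; concentration range used for displacement curves.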

[3] = as §1; assay type: functional, tissue-based, Lytechinus pictus
[4] = test system: Lytechinus pictus; assay: Noncompetitive inhibition of NAADP receptor in sea urchin egg homogenate assessed as inhibition of NAADP induced Ca2+ release using Fluo-3 staining based fluorimetric assay; assay type: tissue-based
[5] = Displacement of [32P]NAADP from Egg-binding protein in sea urchin egg homogenate at 6 uM after 10 mins; assay type: tissue-based, Lytechinus pictus; method in brief: as §2
[6] = test system: Lytechinus pictus; assay: Displacement of [32P]NAADP from NAADP receptor in sea urchin egg homogenate after 5 days; assay type: tissue-based
Method in brief: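 Homogenate pre-incubated 10 min with compound (10 μM) or NAADP (10 nM), then [32P]NAADP added. Samples filtered at time points up to 5 days; dissociation read as recovery of [32P]NAADP binding (100% ≈ 1,500 cpm).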

[7] = test system: Lytechinus pictus; assay: Antagonistic activity at NAADP receptor in intact sea urchin eggs assessed as Inhibition of NAADP mediated Ca2+ increase at 100 uM using Oregon Green 488-BAPTA Dextran staining based by laser scanning confocal microscopy; assay type: functional
Method in brief: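 Intact Lytechinus pictus eggs on polylysine-coated coverslips in artificial seawater containing compound. Eggs microinjected with Oregon Green 488 BAPTA Dextran (10 μM). NAADP (100 μM in pipette) pressure-microinjected to 1% egg volume, delivering ~1 μM. Imaged by laser-scanning confocal microscopy, 488 nm excitation, emission 530±15 nm band-pass or 510 nm long-pass.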

[8] = species on record: Mus musculus; assay: Antagonistic activity at NAADP receptor in CD1 mouse pancreatic beta cells assessed as inhibition of NAADP-mediated Ca2+ increase at 125 uM by patch clamp method; assay type: functional
Method in brief: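 Mouse pancreatic beta cells voltage-clamped with a patch pipette; NAADP delivered through the pipette (50 nM in text, 100 nM in legend). Compound pre-incubated in the bathing solution. Ca2+ increases read as Ca2+-dependent current traces, compared with and without compound in the bath.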

[9] = species on record: Mus musculus; assay: Binding affinity to NAADP receptor in CD1 mouse pancreatic beta cells assessed as fluorescent labeling of receptor at 60 nM after 30 mins in presence of V-type proton pump inhibitor bafilomycin A1 by confocal microscopy
Method in brief: (§3)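 Mouse pancreatic beta cells imaged by confocal microscopy, compound excited at 355 nm with emission 415±30 nm. LysoTracker Red (50 nM, 20-40 min; excitation 568 nm, emission >590 nm) used as comparison. Pretreatment with bafilomycin A1 (3 μM, 15 min) or NAADP-acetoxymethyl ester (60 nM, 30 min).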

[10] = species on record: Mus musculus; assay: Binding affinity to NAADP receptor in CD1 mouse pancreatic beta cells assessed as fluorescent labeling of receptor at 60 nM after 30 mins by confocal microscopy; method in brief: as §3
[11] = (§4) Inhibition of glucose-induced Ca2+ increase in CD1 mouse pancreatic islets preincubated for 30 mins before glucose challenge; assay type: functional, cell-based; conditions: CD1, Pancreatic islet
Method in brief: (§5)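 Acutely isolated mouse islets loaded with fura-PE3 AM and held in 3 mM glucose. Compound pre-incubated 30 min, then 15 mM glucose added. First peak, oscillation amplitude and plateau measured; concentration-inhibition curve gives IC50.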

[12] = test system: Pancreatic islet; assay: as §4; assay type: functional, cell-based; method in brief: as §5
[13] = species on record: Mus musculus; assay: Inhibition of L-type calcium channel in CD1 mouse pancreatic islets at 100 uM in presence of glucose diazoxide and KCl
Method in brief: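 Mouse islets in glucose (10 mM) and diazoxide (100 μM), depolarized with KCl (45 mM) with or without compound (100 μM). Ca2+ transient monitored with fura-PE3.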

[14] = test system: Pancreatic islet; assay: Inhibition of glucose induced mitochondrial metabolism in CD1 mouse pancreatic islets assessed as NADH and NADPH levels by fluorescence method; assay type: functional, cell-based
Method in brief: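 Mouse islets pre-incubated 60 min at 37°C in 3 mM glucose. NAD(P)H fluorescence (360 nm excitation, >470 nm emission) expressed as percent of basal values within the same islet.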

[15] = test system: Lytechinus pictus; assay: Inhibition of IP3-induced Ca2+ release in sea urchin Egg homogenate at 100 uM using Fluo-3 staining based fluorimetric assay relative to control; values are per cent of control
[16] = test system: Lytechinus pictus; assay: Inhibition of cyclic ADP-ribose-induced Ca2+ release in sea urchin Egg homogenate at 100 uM using Fluo-3 staining based fluorimetric assay relative to control; values are per cent of control
[17] = test system: Lytechinus pictus; assay: Antagonistic activity at NAADP receptor in sea urchin egg homogenate assessed as inhibition of NAADP-mediated Ca2+ release at 100 uM using Fluo-3 staining based fluorimetric assay relative to control; values are per cent of control

| Compound | inhibition [1] | also measured |
| --- | --- | --- |
| Cc1ccc(-c2cc(C(=O)NCC(C)(C)CNC(=O)c3cc(-c4ccc(C)o4)nc4ccccc34)c3ccccc3n2)o1 | inactive | – |
| NC(=O)c1c(NC(=O)CN2CCN(S(=O)(=O)c3ccc4c(c3)OCCO4)CC2)sc2c1CCCC2 | inactive | – |
| COc1ccc([C@@H]2N[C@H](C(=O)O)Cc3c2[nH]c2ccccc32)cc1CN1CCN(c2ccccc2F)CC1 | – | IC50 [2]: 15 µM; IC50 [3]: 0.8 µM |
| CCN1C(=O)c2ccccc2[C@H]1Nc1ccc(C(=O)N2CCN(C/C=C/c3ccccc3)CC2)cc1 | inactive | – |
| COc1ccc2[nH]c(C(=O)O)c(CCNC(=O)CO/N=C3/C=C[C@@]4(C)C(=C3)CC[C@@H]3[C@H]4CC[C@]4(C)[C@H]3CC[C@]4(C)O)c2c1 | Toxic | – |
| CCC(=O)N1N=C(c2ccc(C3=NN(C(=O)CC)[C@H](c4cccc(OC)c4OC)C3)cc2)C[C@H]1c1cccc(OC)c1OC | Insoluble | – |
| O=C(COC(=O)c1cccc(Oc2ccccc2)c1)COC(=O)c1cccc(Oc2ccccc2)c1 | inactive | – |
| CCn1c2ccccc2c2cc(NC(=O)CN3CCN(S(=O)(=O)c4ccc(OC)cc4)CC3)ccc21 | inactive | – |
| FC(F)(F)c1cccc(N2CCN(Cn3nc(COc4ccccc4)n(-c4ccccc4)c3=S)CC2)c1 | Toxic | – |
| COc1ccc(C(=O)OCC(=O)c2ccc3c(c2)-c2ccccc2C3)cc1S(=O)(=O)N1CCCc2ccccc21 | Active | – |
| COc1ccccc1N(C)S(=O)(=O)c1ccc(C(=O)Nc2ccc(N(c3ccccc3)C(C)C)cc2)cc1 | Active | – |
| COc1ccc(S(=O)(=O)N2CCN([C@H](C)C(=O)Nc3ccccc3-c3ccccc3)CC2)cc1 | inactive | – |
| CCn1c2ccccc2c2cc(NC(=O)CN3CCN(S(=O)(=O)c4cc(Cl)ccc4Cl)CC3)ccc21 | inactive | – |
| CC(C)N(CCCNC(=O)c1ccc2c(c1)N(Cc1c(F)cccc1Cl)C(=O)CS2)Cc1ccccc1 | Active | – |
| CS(=O)(=O)N(Cc1ccccc1)c1ccc(C(=O)N/N=C/c2cccc(Oc3ccccc3)c2)cc1 | inactive | – |
| O=C(COc1ccccc1-c1ccccc1)N1CCN(S(=O)(=O)c2ccc3c(c2)OCCO3)CC1 | inactive | – |
| CCN(CC)CCOC(=O)c1ccc(NC(=O)c2cc(-c3cccc4ccccc34)nc3ccccc23)cc1 | inactive | – |
| CN1C(=O)/C(=C/c2ccccc2F)Sc2ccc(C(=O)N3CCN(Cc4ccc5c(c4)OCO5)CC3)cc21 | inactive | – |
| COc1ccc(C2N[C@H](C(=O)O)Cc3c2[nH]c2ccccc32)cc1CN1CCN(c2ccccc2F)CC1 (some centres not stated) | – | inhibition [4]: Active; Ki [5]: 6 µM; inhibition [6]: Active; inhibition [7]: Active; inhibition [8]: Active; Activity [9]: Active; Activity [10]: Active; IC50 [11]: 3 µM; inhibition [12]: Dose-dependent effect; inhibition [13]: inactive; inhibition [14]: inactive; IC50 [3]: 2 µM; level, % of control [15]: 87%; level, % of control [16]: 101%; residual activity [17]: 5.4% |
| C=C1NN(c2nc(-c3cccc([N+](=O)[O-])c3)cs2)C(=O)/C1=N/Nc1ccc(Cl)cc1C(=O)c1ccccc1 | Insoluble | – |
| COc1ccc([C@H]2N[C@H](C(=O)O)Cc3c2[nH]c2ccccc32)cc1CN1CCN(c2ccccc2F)CC1 | – | IC50 [2]: 0.0004 µM; IC50 [3]: 0.006 µM |
| CN1C(=O)/C(=C/c2ccccc2Cl)Sc2ccc(C(=O)N3CCN(Cc4ccc5c(c4)OCO5)CC3)cc21 | inactive | – |
| Cc1ccc(-n2c(SCC(=O)N/N=C\c3cccc(Oc4ccccc4)c3)nnc2-c2ccc(Cl)cc2)cc1 | inactive | – |
| COc1cc2c(cc1OC)-c1cc(NCCN3CCN(C(=O)c4ccc(F)cc4)CC3)nc(=O)n1CC2 | inactive | – |
| CC(C)(c1ccccc1)c1ccc(OC[C@@H](O)CN[C@H](Cc2ccccc2)c2nc(-c3ccccc3)no2)cc1 | inactive | – |
| C[C@@H]1CCc2c(sc(NC(=O)CN3CCN(S(=O)(=O)c4ccc5c(c4)OCCO5)CC3)c2C#N)C1 | inactive | – |
